Where two headings read alike, the source gives them in different places.
How the values were obtained:
[1] = animal studies, tissue distribution; cited from earlier work
[2] = did not convert to Pi-LAC; cited from earlier work
[3] = Single-dose pharmacokinetic study of pitavastatin calcium tablets; format: in vivo, human (healthy Chinese volunteers); conditions: for half-life / AUC(0-inf) / AUC(0-t) / Tmax / Vd / clearance / Cmax: human, plasma
Summary of the method: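 Randomized 3-way crossover in healthy Chinese volunteers (6 male, 6 female) with 5-day washouts. Single oral 1, 2 or 4 mg tablets were given after a 12-h fast with 200 mL water; meals at 4 and 10 h. Venous samples were taken predose and from 0.25 to 36 h. Heparinised plasma was analysed by LC-MS/MS (0.287–287 ng/mL). Noncompartmental analysis: Cmax/Tmax observed; AUC0–t by linear trapezoidal rule; AUC0–∞ = AUC0–t + Ct/λ.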

[4] = OATP 388GA + 388GG mutant group vs 388AA wild-type group; cited from earlier work
[5] = system: albumin and alpha-1-acid glycoprotein; conditions: primarily to albumin and alpha-1-acid glycoprotein; cited from earlier work
[6] = format: in vivo, human (healthy Chinese volunteers); conditions: for Cav: 2 mg multiple dose
Summary of the method: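 Healthy Chinese volunteers (18–27 years, BMI 19–24) took a 2-mg tablet of the test compound orally once daily for 6 days. Predose samples were taken on days 3–5. On day 6, samples were taken predose and from 0.25 to 48 h. Heparinised plasma was stored at –20°C and extracted into diethyl ether-dichloromethane. LC-MS/MS range was 0.287–287 ng/mL. Noncompartmental analysis; accumulation index = AUC(multiple-dose)/AUC(single-dose).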

[7] = Stability tests of the analyte in human plasma; format: in vitro ADME
[8] = Tolerability assessment; format: in vivo, human (healthy Chinese volunteers); conditions: single doses of 1 mg, 2 mg, or 4 mg and multiple doses of 2 mg once daily for 6 days, all subjects
[9] = multiple dose 2 mg once daily for 6 days, n = 11, mean (SD)

Q: For `O=C(O)C[C@H](O)C[C@H](O)/C=C/c1c(C2CC2)nc2ccccc2c1-c1ccc(F)cc1` [pitavastatin], which “liver levels relative to plasma” value [1] is on record?
A: The value was “approximately 54 times”.

Q: And the “stability in human plasma (conversion to Pi-LAC)” value [2]?
A: The value was “stable”.

Q: And the half-life ([3]; both, oral)?
A: Its half-life is roughly 10 h.

Q: And the AUC(0-inf) ([3]; both, oral, 1 mg)?
A: Its AUC(0-inf) is 0.206 µg·h/mL.

Q: And the AUC(0-t) ([3]; both, oral, 1 mg)?
A: Its AUC(0-t) is 0.19 µg·h/mL.

Q: What about the Tmax ([3]; both, oral, 1 mg) of the same compound?
A: Its Tmax is 0.63 h.

Q: And the Vd ([3]; both, oral, 1 mg)?
A: The Vd was 79.9 L.

Q: What about the clearance ([3]; both, oral, 1 mg) of the same compound?
A: The clearance was 84.8 mL/min.

Q: What about the half-life ([3]; both, oral, 1 mg) of the same compound?
A: The half-life was 11 h.

Q: And the AUC(0-inf) ([3]; both, oral, 2 mg)?
A: The AUC(0-inf) was 0.321 µg·h/mL.

Q: And the AUC(0-t) ([3]; both, oral, 2 mg)?
A: Its AUC(0-t) is 0.308 µg·h/mL.

Q: What about the Tmax ([3]; both, oral, 2 mg) of the same compound?
A: The Tmax was 0.65 h.

Q: What about the Vd ([3]; both, oral, 2 mg) of the same compound?
A: The Vd was 86.9 L.

Q: And the clearance ([3]; both, oral, 2 mg)?
A: The clearance was 108 mL/min.

Q: What about the half-life ([3]; both, oral, 2 mg) of the same compound?
A: The half-life was 9.52 h.

Q: And the AUC(0-inf) ([3]; both, oral, 4 mg)?
A: The AUC(0-inf) was 0.828 µg·h/mL.

Q: What about the AUC(0-t) ([3]; both, oral, 4 mg) of the same compound?
A: The AUC(0-t) was 0.785 µg·h/mL.

Q: What about the Tmax ([3]; both, oral, 4 mg) of the same compound?
A: The Tmax was 0.79 h.

Q: And the Vd ([3]; both, oral, 4 mg)?
A: Its Vd is 72.5 L.

Q: And the clearance ([3]; both, oral, 4 mg)?
A: The clearance was 85.5 mL/min.

Q: And the half-life ([3]; both, oral, 4 mg)?
A: The half-life was 10.4 h.

Q: What about the Tmax ([3]; both, po) of the same compound?
A: Its Tmax is no more than 1 h.

Q: What about the Cmax ([3]; both, po, 1 mg) of the same compound?
A: Its Cmax is 0.0668 µg/mL.

Q: What about the Cmax ([3]; both, po, 2 mg) of the same compound?
A: The Cmax was 0.106 µg/mL.

Q: What about the Cmax ([3]; both, po, 4 mg) of the same compound?
A: The Cmax was 0.233 µg/mL.

Q: What about the AUC(0-t) ([3]; female, oral, 1 mg) of the same compound?
A: The AUC(0-t) was 0.204 µg·h/mL.

Q: And the Cmax ([3]; female, oral, 1 mg)?
A: The Cmax was 0.071 µg/mL.

Q: What about the Tmax ([3]; female, oral, 1 mg) of the same compound?
A: The Tmax was 0.67 h.

Q: What about the Vd ([3]; female, oral, 1 mg) of the same compound?
A: The Vd was 73.3 L.

Q: And the clearance ([3]; female, oral, 1 mg)?
A: Its clearance is 77.5 mL/min.

Q: And the half-life ([3]; female, oral, 1 mg)?
A: The half-life was 9.69 h.

Q: And the AUC(0-t) ([3]; female, oral, 2 mg)?
A: Its AUC(0-t) is 0.33 µg·h/mL.

Q: What about the Cmax ([3]; female, oral, 2 mg) of the same compound?
A: Its Cmax is 0.114 µg/mL.

Q: And the Tmax ([3]; female, oral, 2 mg)?
A: The Tmax was 0.67 h.

Q: What about the Vd ([3]; female, oral, 2 mg) of the same compound?
A: The Vd was 87.5 L.

Q: What about the clearance ([3]; female, oral, 2 mg) of the same compound?
A: Its clearance is 102 mL/min.

Q: And the half-life ([3]; female, oral, 2 mg)?
A: Its half-life is 9.95 h.

Q: And the Cmax ([3]; female, oral, 4 mg)?
A: Its Cmax is 0.253 µg/mL.

Q: And the Tmax ([3]; female, oral, 4 mg)?
A: Its Tmax is 0.9 h.

Q: And the Vd ([3]; female, oral, 4 mg)?
A: Its Vd is 72.7 L.

Q: And the clearance ([3]; female, oral, 4 mg)?
A: Its clearance is 83 mL/min.

Q: And the half-life ([3]; female, oral, 4 mg)?
A: The half-life was 11.8 h.

Q: What about the AUC(0-t) ([3]; male, oral, 1 mg) of the same compound?
A: Its AUC(0-t) is 0.176 µg·h/mL.

Q: What about the Cmax ([3]; male, oral, 1 mg) of the same compound?
A: Its Cmax is 0.0626 µg/mL.

Q: And the Tmax ([3]; male, oral, 1 mg)?
A: Its Tmax is 0.58 h.

Q: And the Vd ([3]; male, oral, 1 mg)?
A: The Vd was 86.4 L.

Q: And the clearance ([3]; male, oral, 1 mg)?
A: Its clearance is 92 mL/min.

Q: And the half-life ([3]; male, oral, 1 mg)?
A: The half-life was 12.3 h.

Q: What about the AUC(0-t) ([3]; male, oral, 2 mg) of the same compound?
A: The AUC(0-t) was 0.286 µg·h/mL.

Q: And the Cmax ([3]; male, oral, 2 mg)?
A: The Cmax was 0.0984 µg/mL.

Q: And the Tmax ([3]; male, oral, 2 mg)?
A: The Tmax was 0.63 h.

Q: And the Vd ([3]; male, oral, 2 mg)?
A: Its Vd is 86.4 L.

Q: And the clearance ([3]; male, oral, 2 mg)?
A: The clearance was 114 mL/min.

Q: What about the half-life ([3]; male, oral, 2 mg) of the same compound?
A: The half-life was 9.08 h.

Q: And the AUC(0-t) ([3]; male, oral, 4 mg)?
A: Its AUC(0-t) is 0.69 µg·h/mL.

Q: What about the Cmax ([3]; male, oral, 4 mg) of the same compound?
A: The Cmax was 0.209 µg/mL.

Q: What about the Tmax ([3]; male, oral, 4 mg) of the same compound?
A: The Tmax was 0.65 h.

Q: What about the Vd ([3]; male, oral, 4 mg) of the same compound?
A: The Vd was 72.2 L.

Q: And the clearance ([3]; male, oral, 4 mg)?
A: The clearance was 98.5 mL/min.

Q: And the half-life ([3]; male, oral, 4 mg)?
A: The half-life was 8.72 h.

Q: And the “correlation coefficient of dose-proportionality linear regression for AUC0−t” value ([3]; single dosing 1 mg, 2 mg, 4 mg)?
A: The value was 0.92.

Q: What about the “correlation coefficient of dose-proportionality linear regression for AUC0−∞” value ([3]; single dosing 1 mg, 2 mg, 4 mg) of the same compound?
A: Its value is 0.91.

Q: And the “correlation coefficient of dose-proportionality linear regression for Cmax” value ([3]; single dosing 1 mg, 2 mg, 4 mg)?
A: The value was 0.86.

Q: What about the “AUC higher than wild type” value [4] of the same compound?
A: The value was “about 80%”.

Q: What about the “Cmax higher than wild type” value [4] of the same compound?
A: Its value is roughly 71%.

Q: What about the “oral elimination lower than wild type” value [4] of the same compound?
A: The value was “about 35%”.

Q: What about the protein binding ratio [5] of the same compound?
A: The protein binding ratio was 96%.

Q: And the “accumulation index (Cmax, multiple-dose/Cmax, single-dose)” value ([6]; 2 mg multiple dose vs 2 mg single dose, mean (SD))?
A: Its value is 0.85 (0.23).

Q: And the “accumulation index (AUC)” value ([6]; 2 mg multiple dose vs 2 mg single dose, ratio of AUC, mean (SD))?
A: The value was 0.98 (0.28).

Q: What about the Cav ([6]; female (n = 6), mean (SD)) of the same compound?
A: Its Cav is 11.65 (6.58) ng/mL.

Q: What about the Cav ([6]; male (n = 5), mean (SD)) of the same compound?
A: Its Cav is 10.32 (1.86) ng/mL.

Q: What about the “steady state of plasma pitavastatin concentration achieved” value ([6]; 2 mg once daily, day of multiple dosing) of the same compound?
A: Its value is roughly 4 days.

Q: And the “Cav (steady-state concentration)” value [6, 9]?
A: Its value is 11.05 (4.85) ng/mL.

Q: What about the “Cmin (steady-state trough concentration)” value [6, 9] of the same compound?
A: The value was 2.58 (0.92) ng/mL.

Q: And the “stability in human plasma” value ([7]; after 3 freeze-thaw cycles (80°C to room temperature))?
A: The value was “stable”.

Q: What about the “stability in human plasma” value ([7]; at −20°C for 80 days) of the same compound?
A: The value was “stable”.

Q: And the “stability of processed samples” value ([7]; processed samples at room temperature for 8 hours)?
A: The value was “stable”.

Q: And the tolerability [8]?
A: Its tolerability is “well tolerated”.
